In data set [1] the test system is C. parvum. In words: C. parvum High Content Imaging. It is filed as cell-based. To be noted: Cryptosporidium parvum, HCT-8, read-out: Cp HCI IC50. A digest of the protocol: (§1)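 HCT-8 cells were kept in RPMI-1640 with 10% heat-inactivated horse serum. Oocysts were primed in 10 mM HCl in HBSS for 10 min at 37 °C, washed, then excysted in L-15/UltraCULTURE medium with 2 mM taurocholate, 10% horse serum and 200 μM ascorbate. Compound dilutions were made in taurocholate-free medium. EC50 came from ten-point threefold dose–response series.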

For another data set, the system named is Pf 3D7. The experiment in a line: P. falciparum 3D7 growth inhibition. It counts as cell-based. The settings on record: Plasmodium falciparum, 3D7, read-out: Pf 3D7 IC50.
The next data set deals with C. hominis. In words: C. hominis cytopathic effect. It counts as cell-based, Cryptosporidium hominis. The settings on record: for EC50: Cryptosporidium hominis, HCT-8, read-out: Ch CPE EC50. A digest of the protocol: as §1
A further data set can be described thus: in vitro. To be noted: human, HepG2 CC50, 96 hours. It counts as cell-based.
Another data set deals with T1, CpPI(4)K (cgd8_4500) (Cryptosporidium parvum, UniProt Q5CVD3).
T1 sequence (Q5CVD3 1-1114): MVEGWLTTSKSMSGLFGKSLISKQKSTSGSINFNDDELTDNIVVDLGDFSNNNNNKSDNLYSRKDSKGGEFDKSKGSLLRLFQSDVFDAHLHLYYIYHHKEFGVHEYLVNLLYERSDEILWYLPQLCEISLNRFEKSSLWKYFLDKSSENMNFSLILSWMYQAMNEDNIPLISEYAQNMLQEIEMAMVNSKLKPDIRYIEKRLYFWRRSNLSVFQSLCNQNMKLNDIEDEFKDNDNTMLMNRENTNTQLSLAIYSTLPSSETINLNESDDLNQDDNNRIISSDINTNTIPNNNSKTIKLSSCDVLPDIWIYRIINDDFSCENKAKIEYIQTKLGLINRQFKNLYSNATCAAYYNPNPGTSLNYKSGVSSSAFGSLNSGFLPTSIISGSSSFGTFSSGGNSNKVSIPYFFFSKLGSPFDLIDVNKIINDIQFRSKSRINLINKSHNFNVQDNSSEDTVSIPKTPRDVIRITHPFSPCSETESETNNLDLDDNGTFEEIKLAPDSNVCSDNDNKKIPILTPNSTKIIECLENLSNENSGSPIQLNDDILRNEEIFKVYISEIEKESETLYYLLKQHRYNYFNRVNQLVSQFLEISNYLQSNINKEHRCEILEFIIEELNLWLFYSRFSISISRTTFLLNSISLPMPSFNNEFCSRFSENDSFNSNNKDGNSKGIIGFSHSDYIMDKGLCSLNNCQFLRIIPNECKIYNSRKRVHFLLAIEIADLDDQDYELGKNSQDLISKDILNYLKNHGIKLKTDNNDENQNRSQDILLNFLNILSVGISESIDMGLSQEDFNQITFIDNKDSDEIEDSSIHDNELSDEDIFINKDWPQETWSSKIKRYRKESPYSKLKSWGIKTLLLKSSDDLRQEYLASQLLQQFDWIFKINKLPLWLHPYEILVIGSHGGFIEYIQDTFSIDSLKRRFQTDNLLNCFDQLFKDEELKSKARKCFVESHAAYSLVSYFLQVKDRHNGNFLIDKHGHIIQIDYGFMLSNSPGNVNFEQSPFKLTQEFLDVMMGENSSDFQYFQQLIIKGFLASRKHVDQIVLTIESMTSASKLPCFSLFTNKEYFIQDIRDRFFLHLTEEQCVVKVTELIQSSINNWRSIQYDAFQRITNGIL
In words: CpPI. To be noted: for IC50: Cp PI(4)K IC50, 3 μM ATP. It counts as biochemical, C. parvum.

The subject of data set [2] is C. parvum. In words: C. parvum cytopathic effect. It is filed as cell-based, Cryptosporidium parvum. To be noted: for EC50: Cryptosporidium parvum, HCT-8, read-out: Cp CPE EC50. A digest of the protocol:
as §1
For orientation: Damage to the host cells serves as the signal in cytopathic effect assays.

Another data set concerns C. parvum UGA2 Fluc. In words: Mouse model following tissue parasite load using whole-animal imaging. It is filed as in vivo, IFN-γKO mice. The settings on record: 100 mg/kg daily from day 7.

Each structure is given as a SMILES string.

As usually defined, the IC50 is the concentration needed to halve the response being measured. What is called EC50 is the midpoint of the concentration-response curve. Broadly, the CC50 is the concentration at which the toxic effect on the cells reaches its halfway point.

Regarding `CS(=O)(=O)c1ccc(-c2cnc(N)c(-c3ccc(C(F)(F)F)nc3)c2)cc1` [MMV390048], the IC50 in the data set on C. parvum [1] came out at 13.4 µM. The IC50 in the data set with Pf 3D7 stood at 0.042 ± 0.022 µM. In addition, in the data set on C. hominis, the “activity against C. hominis” value is “inactive” and the EC50 came out at 11.8 ± 2.76 µM. Moreover, it took 26.2 ± 16.1 µM to reach half-maximal cytotoxicity in “in vitro” (CC50). Moreover, at CpPI(4)K (cgd8_4500), the “inhibition of CpPI(4)K enzymatic activity” value is given as “do not inhibit” and half-maximal inhibition (IC50) was put at 8.33 ± 2.35 µM. Also, in the data set on C. parvum [2], the “activity against C. parvum” value was “inactive” and the EC50 came out at 12.8 ± 6.26 µM.
For `CC(=O)Oc1ccccc1C(=O)Nc1ncc([N+](=O)[O-])s1` [Nitazoxanide], the IC50 in the data set with C. parvum [1] was 2.93 ± 0.808 µM; in the data set with Pf 3D7 it was above 10 µM; on CpPI(4)K (cgd8_4500) it was above 10 µM. Besides, the figures for the EC50 in the data set on C. hominis and in the data set with C. parvum [2] were above 20 µM and 14.3 ± 7.13 µM, respectively. In the data set “in vitro”, this compound returned a CC50 of 12.7 ± 2.38 µM. Also, the “tissue load” value in the data set on C. parvum UGA2 Fluc is “no change”.

The values above are taken from article PMC5473467 (Nature, 2017).
